Experimental data published in ChEMBL document CHEMBL5042515, “Design and Evaluation of a Novel Peptide-Drug Conjugate Covalently Targeting SARS-CoV-2 Papain-like Protease” (J Med Chem, 2022).
Activity calls are given as the source filed them. No cut-off for these calls is given here. *1 amine or outer side, *2 acyl side, *3 side chain or, on linkers, in order; H or OH if unused. Where a SMILES comes first, the peptide text is derived from it. Bridges are numbered along the chain shown (N, C = ends). [ ]: non-standard residue; d: D form. The star is where a group is joined. Met(S-mXyl) = C[S+](CC[C@H](N[*:1])C(=O)[*:2])Cc1cccc(C[*:3])c1; 5FAM = O=C1OC2(c3ccc(O)cc3Oc3cc(O)ccc32)c2ccc(C(=O)*)cc21; X2 = C[S+](CC[C@@H](N[*:1])C(=O)[*:2])Cc1cccc(C[*:3])c1; X1 = Cc1ccc(N*)cc1C(=O)NC(C)c1cccc2ccccc12

Columns and labels:
[1] = Hemolytic activity against mouse erythrocyte at 0 to 60 uM for 1.5 hrs by microplate reader analysis; format: toxicity, cell-based; settings: dose 0-60 µM
Summary of the method: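 Fresh mouse erythrocytes washed and resuspended in PBS at 10^8/mL, then exposed to serial dilutions starting at 60 μM for 1.5 h at 37 °C. Supernatant hemoglobin read by absorbance. 0.1% Triton X-100 used as 100% control and PBS as blank; % hemolysis calculated relative to both.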

[2] = Inhibition of SARS-CoV PLpro using LRGG-ACC as substrate preincubated for 60 mins followed by substrate addition and measured for 30 mins by enzymatic assay; design: species or system Severe acute respiratory syndrome-related coronavirus
[3] = biological target: Replicase polyprotein 1ab (Middle East respiratory syndrome-related coronavirus (isolate UnitedKingdom/H123990006/2012) (Betacoronavirus England 1) (Humancoronavirus EMC)) (UniProt K9N7C7); assay: Inhibition of MERS PLpro using LRGG-ACC as substrate upto 1000 uM preincubated for 60 mins followed by substrate addition and measured for 30 mins by enzymatic assay; settings: dose microM <=1000, time 90.0 min
[4] = system: A549; assay: Cytotoxicity against human A549 cells assessed as inhibition of cell growth at 1.56 to 100 uM incubated for 24 hrs by MTT assay; format: toxicity, cell-based; settings: a549, 24 h, dose 1.56-100 µM
Summary of the method: (§1)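 A549 (RPMI-1640) or 293T (DMEM) cells with 10% FBS, plated overnight, then treated 24 h at 1.56–100 μM in medium with 5% FBS. MTT (5 mg/mL reagent) added for 4 h at 37 °C, dissolved in DMSO, absorbance read at 490 nm. DMSO-only control; at least three independent measurements.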

[5] = system: HEK-293T; assay: Cytotoxicity against HEK293T cells assessed as inhibition of cell growth at 1.56 to 100 uM incubated for 24 hrs by MTT assay; format: toxicity, cell-based; settings: human, dose 1.56-100 µM; summary of the method: as §1
[6] = system: HEK293T; assay: Covalent binding affinity to SARS-CoV-2 PLpro spiked in HEK293T cells lysate at 10 uM incubated for 1 hr by SDS gel analysis; format: subcellular; settings: Severe acute respiratory syndrome coronavirus 2
Summary of the method: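 293T cell lysate (300 μg protein) spiked with PLpro (5 μM), then treated with 10 μM FAM-labeled peptide. Labeling read as fluorescent bands on gel.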

[7] = system: Severe acute respiratory syndrome coronavirus 2; assay: Binding affinity to SARS-CoV-2 PLpro assessed as covalent bond formation at 10 uM incubated for 1 hr by SDS-PAGE analysis
Summary of the method: (§2)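 FAM-labeled peptides (10 μM) incubated with purified SARS-CoV-2 PLpro (5 μM) in PBS for 1 h. Covalent adduct detected by SDS gel analysis.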

[8] = system: Severe acute respiratory syndrome coronavirus 2; assay: Binding affinity to SARS-CoV-2 PLpro assessed as covalent bond formation at Cys111 at 10 uM incubated for 1 hr by SDS-PAGE analysis
[9] = system: Severe acute respiratory syndrome coronavirus 2; assay: Inhibition of SARS-CoV-2 PLpro using LRGG-ACC as substrate at <=1000 uM preincubated for 60 mins followed by substrate addition and measured for 30 mins by enzymatic assay; settings: dose microM <=1000, time 90.0 min
Summary of the method: (§3)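 Recombinant His-tagged SARS-CoV-2 PLpro (E. coli BL21(DE3), Ni-NTA then gel filtration) at 0.1 μM, preincubated 1 h at 37 °C with inhibitor diluted from 800 μM. Buffer: 50 mM HEPES pH 7.4, 0.1 mg/mL BSA, 5 mM DTT. Ac-LRGG-ACC substrate at 1 μM final. Fluorescence read at ex 355/em 460 nm for 30 min, at least three times; IC50 from curve fitting.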

[10] = system: Severe acute respiratory syndrome coronavirus 2; assay: Covalent binding affinity to SARS-CoV-2 PLpro Cys111 at 30 uM for 4 hrs by In-gel trypsin digestion based MS-MS analysis
Summary of the method: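 Peptide (30 μM) with PLpro (5 μM) in Tris buffer, 37 °C, 4 h. Conjugate band excised from 15% SDS-PAGE, destained with ammonium bicarbonate/acetonitrile and trypsin-digested overnight at 16 °C. Peptides extracted in 50% acetonitrile/0.5% formic acid for MS/MS mapping of the modified residue.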

[11] = system: Severe acute respiratory syndrome coronavirus 2; assay: Covalent binding affinity to SARS-CoV-2 PLpro by SDS-PAGE analysis
[12] = system: Severe acute respiratory syndrome coronavirus 2; assay: Covalent binding affinity to SARS-CoV-2 PLpro assessed as reaction efficiency at 0 to 25 uM for 2 hrs by SDS-PAGE analysis; settings: dose 0-25 µM
Summary of the method: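 Purified SARS-CoV-2 PLpro (5 μM) incubated with peptide at 0, 2.5, 5, 10, 15, 20 and 25 μM in PBS (pH 7.4, 37 °C). Conjugation resolved on 15% SDS-PAGE.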

[13] = Inhibition of SARS-CoV-2 PLpro using LRGG-ACC as substrate preincubated for 60 mins followed by substrate addition and measured for 30 mins by enzymatic assay; design: species or system Severe acute respiratory syndrome coronavirus 2; summary of the method: as §3
[14] = system: Severe acute respiratory syndrome-related coronavirus; assay: Inhibition of SARS-CoV PLpro using LRGG-ACC as substrate at <=1000 uM preincubated for 60 mins followed by substrate addition and measured for 30 mins by enzymatic assay; settings: dose microM <=1000, time 90.0 min
[15] = system: HEK-293T; assay: Antiviral activity against HEK293T cells co-transfected with plasmids encoding Myc-tagged ISG15, E1/E2/E3 ubiquitin ligases, SARS-CoV-2 PLpro fused with EGFP assessed as recovery of intracellular ISGylation level incubated for 24 hrs by immunoblot analysis; format: functional, cell-based; settings: Homo sapiens
Summary of the method: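 HEK293T cells co-transfected with Myc-ISG15, E1/E2/E3 ligases and EGFP-fused SARS-CoV-2 PLpro, then kept 24 h at 37 °C in DMEM with 5% FBS plus conjugate. Lysates BCA-normalised, 30 μg per lane. Western blot probed with anti-ISG15, anti-GFP and anti-GAPDH (1:1000), ECL detection.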

[16] = system: HEK-293T; assay: Antiviral activity in HEK293T cells co-transfected with plasmids encoding Renilla luciferase, Firefly luciferase is driven by IFN-beta promoter, MAVS assessed as recovery of suppressed IFN-beta promoter activity at 10 to 100 uM by Dual-Luciferase reporter assay relative to control; format: functional, cell-based; settings: Homo sapiens, dose 10-100 µM
Summary of the method: (§4)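 HEK293T cells co-transfected with Renilla luciferase reference, IFN-β promoter-driven firefly luciferase, MAVS and SARS-CoV-2 PLpro, then treated with conjugate. Activity scaled to the ISG15-plasmid positive control set as 100%; blank plasmid as negative control; unpaired two-tailed t-test.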

[17] = Drug uptake in human HeLa cells at 10 uM for 4 hrs by tryphan blue staining based flow cytometry relative to control; format: ADME, cell-based
[18] = system: Severe acute respiratory syndrome coronavirus 2; assay: Covalent binding affinity to SARS-CoV-2 PLpro assessed as reaction efficiency at 10 uM for 1 hr by SDS-PAGE analysis; summary of the method: as §2
[19] = system: Severe acute respiratory syndrome coronavirus 2; assay: Covalent binding affinity to SARS-CoV-2 PLpro assessed as reaction efficiency at 10 uM and incubated for 0.5 to 4 hrs by SDS-PAGE analysis; settings: time 0.5-4 hrs, TDE = time-dependent effect
Summary of the method: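 Peptide (10 μM) with purified SARS-CoV-2 PLpro (5 μM) in PBS, pH 7.4, 37 °C, sampled at 0.5, 1, 2, 3 and 4 h. Conjugate band resolved on 15% SDS-PAGE.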

[20] = system: HEK-293T; assay: Antiviral activity in HEK293T cells co-transfected with plasmids encoding Renilla luciferase, Firefly luciferase is driven by IFN-beta promoter, MAVS assessed as recovery of suppressed IFN-beta promoter activity at 100 uM by Dual-Luciferase reporter assay; format: functional, cell-based; settings: Homo sapiens; summary of the method: as §4

## Cc1ccc(N)cc1C(=O)NC(C)c1cccc2ccccc12 (stereo not drawn)
[1]
  Activity: Non-Toxic
[2]
  IC50: 2.6 µM
[3]
  inhibition: inactive
[4]
  Activity: Non-Toxic
[5]
  Activity: Non-Toxic

## Cc1ccc(NC(=O)CC[C@H](NC(=O)c2ccc3c(c2)C(=O)OC32c3ccc(O)cc3Oc3cc(O)ccc32)C(=O)N[C@H]2CSCc3cccc(c3)C[S+](C)CC[C@@H](C(=O)O)NC(=O)CNC(=O)[C@H](CCCNC(=N)N)NC(=O)[C@H](CC(C)C)NC2=O)cc1C(=O)NC(C)c1cccc2ccccc12 (stereo partly drawn) (5FAM-E(X1)CLRG[Met(S-mXyl)]-OH; thioether 2-6)
[6]
  Activity: Active

## Cc1ccc(NC(=O)CC[C@H](NC(=O)c2ccc3c(c2)C(=O)OC32c3ccc(O)cc3Oc3cc(O)ccc32)C(=O)N[C@H]2CC[S+](C)Cc3cccc(c3)CSC[C@@H](C(=O)O)NC(=O)CNC(=O)[C@H](CCCNC(=N)N)NC(=O)[C@H](CC(C)C)NC2=O)cc1C(=O)NC(C)c1cccc2ccccc12 (stereo partly drawn) (5FAM-E(X1)[Met(S-mXyl)]LRGC-OH; thioether 2-6)
[6]
  Activity: Active

## CC(C)C[C@@H]1NC(=O)[C@@H](N)CSCc2cccc(c2)C[S+](C)CC[C@@H](C(=O)O)NC(=O)CNC(=O)[C@H](CCCNC(=N)N)NC1=O (stereo partly drawn) (H-CLRG[Met(S-mXyl)]-OH; thioether 1-5)
[7]
  Activity: Active
[8]
  Activity: Active
[9]
  inhibition: inactive

## C[S+]1CC[C@@H](C(=O)O)NC(=O)CNC(=O)CNC(=O)[C@H](CCCNC(=N)N)NC(=O)[C@@H](N)CSCc2cccc(c2)C1 (stereo partly drawn) (H-CRGG[Met(S-mXyl)]-OH; thioether 1-5)
[7]
  Activity: Active
[8]
  Activity: Active
[9]
  inhibition: inactive

## Cc1ccc(NC(=O)CC[C@H](N)C(=O)N[C@H]2CSCc3cccc(c3)C[S+](C)CC[C@@H](C(=O)O)NC(=O)CNC(=O)[C@H](CCCNC(=N)N)NC(=O)[C@H](CC(C)C)NC2=O)cc1C(=O)NC(C)c1cccc2ccccc12 (stereo partly drawn) (H-E(X1)CLRG[Met(S-mXyl)]-OH; thioether 2-6)
[1]
  Activity: Non-Toxic
[10]
  Activity: Active
[11]
  Activity: Active
[12]
  Activity: Dose-Dependent Effect
[13]
  IC50: 8.63 µM
[14]
  inhibition: Active
[3]
  inhibition: inactive
[15]
  Activity: Dose-Dependent Effect
[16]
  Activity: Dose-Dependent Effect
[4]
  Activity: Non-Toxic
[5]
  Activity: Non-Toxic
[17]
  Drug uptake: Active

## Cc1ccc(NC(=O)CC[C@H](N)C(=O)N[C@@H](CC(C)C)C(=O)N[C@@H](CCCNC(=N)N)C(=O)NCC(=O)NCC(=O)O)cc1C(=O)NC(C)c1cccc2ccccc12 (stereo partly drawn) (H-E(X1)LRGG-OH)
[11]
  Activity: inactive
[13]
  IC50: 15.4 µM
[14]
  inhibition: inactive
[3]
  inhibition: inactive
[17]
  Drug uptake: Active

## Cc1ccc(NC(=O)CC[C@H](N)C(=O)N[C@H]2CC[S+](C)Cc3cccc(c3)CSC[C@@H](C(=O)O)NC(=O)CNC(=O)[C@H](CCCNC(=N)N)NC(=O)[C@H](CC(C)C)NC2=O)cc1C(=O)NC(C)c1cccc2ccccc12 (stereo partly drawn) (H-E(X1)[Met(S-mXyl)]LRGC-OH; thioether 2-6)
[1]
  Activity: Non-Toxic
[11]
  Activity: Active
[12]
  Activity: Dose-Dependent Effect
[18]
  Activity: Active
[19]
  Activity: Tde
[13]
  IC50: 7.4 µM
[2]
  IC50: 3.43 µM
[3]
  inhibition: inactive
[15]
  Activity: Dose-Dependent Effect
[20]
  Activity: inactive
[4]
  Activity: Non-Toxic
[5]
  Activity: Non-Toxic
[17]
  Drug uptake: Active

## CC(C)C[C@H](N)C(=O)N[C@H]1CSCc2cccc(c2)C[S+](C)CC[C@H](C(=O)O)NC(=O)CNC(=O)CNC1=O (stereo partly drawn) (H-LCGG[X2]-OH; thioether 2-5)
[9]
  inhibition: inactive

## CC(C)C[C@H](N)C(=O)N[C@@H](CCCNC(=N)N)C(=O)NCC(=O)NCC(=O)N[C@H]1CSCc2cccc(c2)C[S+](C)CC[C@@H](C(=O)O)NC(=O)[C@H](C)NC(=O)[C@H](C)NC(=O)[C@H](C)NC1=O (stereo partly drawn) (H-LRGGCAAA[Met(S-mXyl)]-OH; thioether 5-9)
[7]
  Activity: Active
[8]
  Activity: Active
[9]
  inhibition: inactive

## CC(C)C[C@H](N)C(=O)N[C@@H](CCCNC(=N)N)C(=O)NCC(=O)NCC(=O)N[C@H]1CC[S+](C)Cc2cccc(c2)CSC[C@@H](C(=O)O)NC(=O)[C@H](C)NC(=O)[C@H](C)NC(=O)[C@H](C)NC1=O (stereo partly drawn) (H-LRGG[Met(S-mXyl)]AAAC-OH; thioether 5-9)
[7]
  Activity: Active
[9]
  inhibition: inactive

## CC(C)C[C@H](N)C(=O)N[C@H]1CC[S+](C)Cc2cccc(c2)CSC[C@@H](C(=O)O)NC(=O)CNC(=O)CNC1=O (stereo partly drawn) (H-L[Met(S-mXyl)]GGC-OH; thioether 2-5)
[9]
  inhibition: inactive

## CC(C)C[C@@H]1NC(=O)[C@@H](N)CC[S+](C)Cc2cccc(c2)CSC[C@@H](C(=O)O)NC(=O)CNC(=O)[C@H](CCCNC(=N)N)NC1=O (stereo partly drawn) (H-[Met(S-mXyl)]LRGC-OH; thioether 1-5)
[9]
  inhibition: inactive

## C[S+]1CC[C@H](N)C(=O)N[C@@H](CCCNC(=N)N)C(=O)NCC(=O)NCC(=O)N[C@H](C(=O)O)CSCc2cccc(c2)C1 (stereo partly drawn) (H-[Met(S-mXyl)]RGGC-OH; thioether 1-5)
[7]
  Activity: Active
[9]
  inhibition: inactive
